PMC7081261 (ACS Omega, 2020)

System: DU-145 prostate carcinoma cells
Assay: MTT cell viability assay
Format: cell-based
Conditions: 24 h
Procedure, shortened: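 DU-145 prostate carcinoma cells grown at 37 °C, 5% CO2, then seeded at 1.5 × 10^5 cells per well. Test compound dilution series (10–500 μg/mL) prepared in RPMI-1640 and applied for 24 h; viability read by MTT, expressed as IC50. Elevated-Zn2+ conditions: medium adjusted with 50 μM ZnCl2. DTNB conditions: cells preincubated 1 h in RPMI-1640 with 2.5 mM DTNB, and dilution series supplemented with 1 mM DTNB during the 24 h exposure.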

| Substance | cytotoxicity against DU-145 cells (in words) (elevated Zn2+ (50 μM ZnCl2), no DTNB) | cytotoxicity against DU-145 cells (in words) (normal Zn2+ conditions (no ZnCl2 added)) | cytotoxicity against DU-145 cells (in words) (Zn2+ condition not stated) |
| --- | --- | --- | --- |
| (GHHPG)2 | No activity | No activity |  |
| H2N-EAEAEA-SS-(Ac)CAhxGHHPHGHHPH-amide (disulfide) [(EA)3-thiol] |  |  | no activity |
